Source: PubChem BioAssay (Broad Institute)
T cruzi growth-1 – T. cruzi intracellular proliferation inhibitors, primary screen, cell-based, beta-gal Tulahuen parasites, NIH3T3 host, luminescence; inhibition, % at 8.34 µM; T. cruzi beta-gal in NIH3T3, GalScreen luminescence, 90 h; actives 5.9% (n = 77,000);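 active = mean inhibition above about 93%, with at least 55% of replicates each passing it, limit read from the data, passing the limit was not always enough; inconclusive = only one of those two conditions holds; inactive = neither condition holds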
GASC1 inh – inhibitors of GASC-1 (KDM4C) histone demethylase, primary screen, biochemical, single concentration HTS; inhibition, % at 12.5 µM; GST-KDM4C 2-372, H3K9me3 peptide, LANCE TR-FRET; actives 0.15% (n = 96,000);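 active = mean replicate inhibition above about 25%, with at least 55% of replicates also reaching it, limit read from the data, passing the limit was not always enough; inconclusive = only one of those two conditions met; inactive = neither condition met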
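Test system: N-terminal GST-fused human GASC-1 (KDM4C) fragment, residues 2-372; quantity: GASC-1 enzyme at 10 nM final in reaction; dosing: single dose; schedule: 30 min demethylation and 1 h detection at room temperature; signal: LANCE TR-FRET, excitation 340 nm, emissions 618 and 671 nm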
Pf Dd2 inh – P. falciparum Dd2 growth inhibitors, primary screen, SYBR Green fluorescence, single dose replicates. actives 2.3% (n = 94,000). activity change, % at 10 µM. AID 1159554, 2015. 72 h; stronger effect = lower value; in the data active = activity change below about -80%; inconclusive = no clear call, values can overlap the other calls
IDH1 R132H inh – inhibitors of IDH1 R132H reductase, primary screen, biochemical, plate reader, single point. AID 624101, 2012. actives 0.18% (n = 70,000). inhibition, % at 10 µM. diaphorase/resazurin fluorescence, 60 min. Isocitrate dehydrogenase [NADP] cytoplasmic (Homo sapiens), O75874; in the data active = inhibition above about 34%; inconclusive = no clear call, values can overlap the other calls; inactive = below about 11%;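 also: 0% = DMSO and 100% = no enzyme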
Target sequence (O75874 whole entry R132H): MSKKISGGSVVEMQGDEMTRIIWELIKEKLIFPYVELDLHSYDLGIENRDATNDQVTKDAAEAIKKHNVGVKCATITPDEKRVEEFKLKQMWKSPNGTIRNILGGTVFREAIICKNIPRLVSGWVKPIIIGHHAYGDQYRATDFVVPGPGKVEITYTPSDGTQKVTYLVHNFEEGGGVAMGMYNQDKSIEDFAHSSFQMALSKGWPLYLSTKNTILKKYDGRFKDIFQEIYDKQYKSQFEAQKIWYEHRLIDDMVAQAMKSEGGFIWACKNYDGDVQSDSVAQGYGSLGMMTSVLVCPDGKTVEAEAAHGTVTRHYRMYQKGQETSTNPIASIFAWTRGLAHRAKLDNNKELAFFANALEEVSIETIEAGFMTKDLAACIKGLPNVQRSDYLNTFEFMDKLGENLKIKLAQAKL
T cruzi growth-2 – T. cruzi intracellular proliferation inhibitors, confirmation, cell-based, NIH3T3 host, beta-gal parasite, luminescence, cherry-pick | inhibition, % at 8.35 µM | shares compounds with T cruzi growth-1 | actives 72% (n = 5,600) | T. cruzi beta-gal in NIH3T3, GalScreen luminescence, 90 h | AID 651739, 2012;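 active = mean replicate inhibition above about 95% and at least 55% of replicates individually reaching it, limit read from the data; inconclusive = only one of the two criteria is met; inactive = neither criterion is met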
T cruzi growth-3 – inhibitors of intracellular T. cruzi replication, confirmation, NIH3T3 host cells, beta-gal parasites, cherry-pick, set 2; AID 651740, 2012; shares compounds with T cruzi growth-1; actives 21% (n = 5,600); inhibition, % at 2.09 µM; T. cruzi beta-gal in NIH3T3, GalScreen luminescence, 90 h;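 active = mean inhibition above about 95%, with at least 55% of replicates also reaching it, limit read from the data; inconclusive = meets just one of the two conditions; inactive = meets neither condition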;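 also: plate controls were neutral control median for no effect and positive control median for full effect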
NIH3T3 tox – cytotoxicity in mouse NIH/3T3 fibroblasts, confirmation, cytotoxicity control for T. cruzi proliferation inhibitor project, cell-based, cherry-pick, single point. AID 651742, 2012. cytotoxicity (signal decrease), % at 8.35 µM. actives 14% (n = 5,600). shares compounds with T cruzi growth-1. NIH/3T3 viability, CellTiter-Glo ATP luminescence, 90 h;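 active = mean signal decrease across replicates above about 35% based on untreated-well scatter, with enough replicates individually passing, limit read from the data; inconclusive = no rule stated though some were filed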;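 also: 0% = median of neutral control wells and 100% = median of positive control wells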
3T3 cytotox 2 – NIH/3T3 fibroblast cytotoxicity, confirmation, cytotoxicity control, cell-based, cherry-pick, single point, set 2. shares compounds with T cruzi growth-1. NIH/3T3 viability, CellTiter-Glo ATP luminescence, 90 h. inhibition, % at 24.9 µM. actives 56% (n = 5,600);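 active = mean loss of cell viability signal at or above a set limit, and enough replicates individually reaching it; inconclusive = meets only the mean limit or only the replicate share; inactive = meets neither condition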;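 also: 0% = median of neutral control wells and 100% = median of positive control wells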
* = called active by the depositor. The list is not random: actives were taken first. Their share in the collection is about 5.8%.

C[C@@H]1CN([C@@H](C)CO)C(=O)c2cc(C#Cc3ccccn3)cnc2O[C@H]1CN(C)Cc1ccncc1 was read as T cruzi growth-1 inconclusive, GASC1 inh 0.5, Pf Dd2 inh 22.3, IDH1 R132H inh -0.1, T cruzi growth-2 108.0*, T cruzi growth-3 56.1, NIH3T3 tox 16.9 and 3T3 cytotox 2 17.3.
Screening Cn1cnc(S(=O)(=O)N2CCCCN3[C@H](CO)[C@@H](c4ccc(-c5ccccc5)cc4)[C@H]3C2)c1 returned T cruzi growth-1 98.3*, GASC1 inh -1.1, Pf Dd2 inh 14.3, T cruzi growth-2 40.0, T cruzi growth-3 -32.7, NIH3T3 tox -7.3 and 3T3 cytotox 2 -5.0.
`COc1ccc(NC(=O)Nc2ccc3c(c2)C(=O)N([C@@H](C)CO)C[C@H](C)[C@@H](CN(C)S(=O)(=O)c2ccc(OC)cc2)OCCCC[C@H](C)O3)cc1` gave T cruzi growth-1 inconclusive, GASC1 inh -0.4, Pf Dd2 inh -61.1, T cruzi growth-2 108.5*, T cruzi growth-3 23.2, NIH3T3 tox 17.6 and 3T3 cytotox 2 3.3.
For COc1cccc(-c2ccc3c(c2)[C@@H]2[C@@H](CCN2S(=O)(=O)c2ccccc2C)[C@H](CO)N3)c1 the results were T cruzi growth-1 28.1, GASC1 inh 0.6 and Pf Dd2 inh -32.8.
`Cc1ccc(S(=O)(=O)Nc2ccc3c(c2)C(=O)N([C@H](C)CO)C[C@H](C)[C@H](CN(C)C(=O)Nc2ccccc2)OCCCC[C@H](C)O3)cc1` gave T cruzi growth-1 99.9*, GASC1 inh -0.4, Pf Dd2 inh -31.4, IDH1 R132H inh 2.0, T cruzi growth-2 108.7*, T cruzi growth-3 42.7, NIH3T3 tox -11.2 and 3T3 cytotox 2 -5.2.
`O=C(c1cccnc1)N1CCCCN2[C@H](C1)[C@@H](c1ccc(C#Cc3cccnc3)cc1)[C@@H]2CO` gave T cruzi growth-1 82.7, GASC1 inh -1.1 and Pf Dd2 inh 1.9.
For CCCC#Cc1ccc2c(c1)O[C@H](CN(C)C(=O)c1ccccc1)[C@H](C)CN([C@H](C)CO)S2(=O)=O the results were T cruzi growth-1 98.5*, GASC1 inh 0.5, Pf Dd2 inh -66.1, IDH1 R132H inh -0.2, T cruzi growth-2 107.3*, T cruzi growth-3 80.8, NIH3T3 tox -2.8 and 3T3 cytotox 2 58.4*.
`C[C@H]1CN([C@@H](C)CO)C(=O)c2cc(NC(=O)Nc3ccc(C(F)(F)F)cc3)ccc2O[C@@H]1CN(C)Cc1ccc(-c2ccccc2)cc1` gave T cruzi growth-1 112.6*, GASC1 inh 2.9, Pf Dd2 inh 2.1, T cruzi growth-2 108.0*, T cruzi growth-3 40.4, NIH3T3 tox 3.1 and 3T3 cytotox 2 104.1*.
O=C(Nc1ccc(S(=O)(=O)NCC2CCCO2)cc1)c1cc(-c2ccccc2)nc2ccccc12 (configuration not stated) was read as IDH1 R132H inh 0.0.
For CN(C)C(=O)[C@@H]1[C@@H](CO)[C@@H]2Cn3c(ccc(-c4ccccc4)c3=O)[C@H]1N2C(=O)C1CCC1 the results were T cruzi growth-1 active, GASC1 inh 19.0, T cruzi growth-2 54.9, T cruzi growth-3 -19.2, NIH3T3 tox -13.8 and 3T3 cytotox 2 6.8.
For COc1ccc(S(=O)(=O)Nc2ccc3c(c2)C(=O)N([C@@H](C)CO)C[C@H](C)[C@H](CN(C)S(=O)(=O)c2ccc(OC)cc2)OCCCC[C@H](C)O3)cc1 the results were T cruzi growth-1 100.9*, GASC1 inh 0.2, Pf Dd2 inh -65.4, T cruzi growth-2 110.7*, T cruzi growth-3 16.6, NIH3T3 tox -0.4 and 3T3 cytotox 2 -10.0.
Screening Cc1ccccc1/C=C1\Sc2ccccc2N(CC(=O)NC(C)c2ccccc2)C1=O (configuration not stated) returned IDH1 R132H inh -0.7.
For C[C@@H]1CN([C@@H](C)CO)S(=O)(=O)c2ccc(C3=CCCCC3)cc2O[C@@H]1CN(C)S(C)(=O)=O the results were T cruzi growth-1 59.3, GASC1 inh 0.7, Pf Dd2 inh 56.7 and IDH1 R132H inh 0.3.
COc1ccccc1CNC(=O)C[C@@H]1CC[C@@H]2[C@H](COC[C@H](O)CN2Cc2ccc3c(c2)OCO3)O1 was read as T cruzi growth-1 150.3*, GASC1 inh 0.9, Pf Dd2 inh -52.2, T cruzi growth-2 54.8, T cruzi growth-3 -21.8, NIH3T3 tox -5.0 and 3T3 cytotox 2 5.3.
Screening C/C=C/c1ccc2c(c1)O[C@H](CN(C)S(=O)(=O)c1ccccc1)[C@H](C)CN([C@@H](C)CO)S2(=O)=O returned T cruzi growth-1 106.8*, GASC1 inh -2.7, Pf Dd2 inh -25.9, IDH1 R132H inh -0.6, T cruzi growth-2 97.1*, T cruzi growth-3 27.6, NIH3T3 tox 14.0 and 3T3 cytotox 2 34.6*.
Screening C[C@@H]1CN([C@@H](C)CO)S(=O)(=O)c2ccc(C3=CCCCC3)cc2O[C@H]1CN(C)Cc1ccccc1 returned T cruzi growth-1 121.2*, GASC1 inh 0.5, Pf Dd2 inh -52.0, IDH1 R132H inh 1.6, T cruzi growth-2 93.1, T cruzi growth-3 110.4*, NIH3T3 tox 82.8* and 3T3 cytotox 2 103.6*.
`C[C@@H]1CN([C@H](C)CO)C(=O)c2cc(/C=C/c3ccccc3)cnc2O[C@@H]1CN(C)C(=O)C1CCCCC1` gave T cruzi growth-1 29.7, GASC1 inh -0.1 and Pf Dd2 inh -71.2.
C[C@@H]1CN([C@@H](C)CO)C(=O)c2c(c3ccccc3n2C)-c2ccccc2CO[C@@H]1CN(C)Cc1cccnc1 was read as T cruzi growth-1 135.3*, GASC1 inh 1.7, Pf Dd2 inh -54.0, IDH1 R132H inh 6.1, T cruzi growth-2 99.1*, T cruzi growth-3 13.1, NIH3T3 tox 19.0 and 3T3 cytotox 2 69.0*.
Screening COc1ccc(S(=O)(=O)Nc2ccc3c(c2)C(=O)N([C@@H](C)CO)C[C@@H](C)[C@H](CN(C)S(=O)(=O)c2ccc(OC)cc2)OCCCC[C@H](C)O3)cc1 returned T cruzi growth-1 78.2, GASC1 inh 0.0 and Pf Dd2 inh -42.7.
`CCS(=O)(=O)N1CC2(C1)CN(S(=O)(=O)c1ccc(C)cc1)[C@H](CO)c1[nH]c3cc(OC)ccc3c12` gave GASC1 inh -0.2 and Pf Dd2 inh -39.9.
